Measured values taken from ChEMBL document CHEMBL1122617, “6,7-Dihydroxy-3-chromanamine: synthesis and pharmacological activity of an oxygen isostere of the dopamine agonist 6,7-dihydroxy-2-aminotetralin” (J Med Chem, 1984).

Assays:
[1] = test system: Rattus norvegicus; assay: Effect on DA metabolism was determined by measuring concentration of DA at a time interval of 0 minutes after ip administration of 100 umol/kg of compound; assay type: functional, organism-based
[2] = organism: Rattus norvegicus; assay: Concentration required to reduce the specific binding of [3H]NPA by 50% to rat corpus striatum; assay type: functional, organism-based
How it was run: (§1)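 Male rat (200-225 g) striatal homogenate, 2.5 mg wet weight per tube, in 15 mM Tris-HCl pH 7.5 with 1 mM EDTA and 0.01% ascorbic acid. [3H]NPA 0.50 nM final, 25 °C for 20 min. Nonspecific binding with 1 μM d-butaclamol. Displacer tested over 10⁻¹¹–10⁻⁵ M in triplicate. IC50 = 50% reduction of specific binding, mean ± SEM of three experiments.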

[3] = test system: Rattus norvegicus; assay: Effect on DA metabolism was determined by measuring concentration of DA at a time interval of 15 minutes after ip administration of 100 umol/kg of compound; assay type: functional, organism-based
How it was run: (§2)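 Female rats (180-200 g) given 100 μmol/kg ip in saline with 0.1% sodium metabisulfite, killed at 15 or 45 min. Striatum frozen on dry ice and kept at -80 °C. DA, DOPAC and HVA isolated on Sephadex G-10, then measured by reversed-phase C18 HPLC with amperometric detection. Control cerebellum used as blank. Not corrected for recovery (86-89%). Mean ± SEM.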

[4] = test system: Rattus norvegicus; assay: Effect on 6,7-dihydroxy-3-chromanamine metabolism was determined by measuring concentration of 6,7-dihydroxy-3-chromanamine at a time interval of 15 min after ip administration of 100 umol/kg of compound; assay type: functional, organism-based
How it was run: (§3)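 Female rats (180-200 g) given 100 μmol/kg ip in saline with 0.1% sodium metabisulfite. Killed at 15 or 45 min; striatum dissected, frozen on dry ice and kept at -80 °C. Drug level measured by HPLC with electrochemical detection, mobile phase 0.1 M phosphate-acetate pH 4.5, against a standard. Corrected for 78.8% recovery from spiked brain. Mean ± SEM, n = 8.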

[5] = test system: Rattus norvegicus; assay: Effect on DOPAC metabolism was determined by measuring concentration of DOPAC at a time interval of 45 minutes after ip administration of 100 umol/kg of compound; assay type: functional, organism-based; how it was run: as §2
[6] = organism: Rattus norvegicus; assay: Binding affinity to rat corpus striatum was determined using [3H]NPA as radioligand; assay type: functional; how it was run: as §1
[7] = Partition coefficient (logP); assay type: physicochemical; settings: octanol/water
How it was run: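 Log P measured in octanol-phosphate buffer at pH 7.4. Phases analysed by the same HPLC-electrochemical method. Mean ± SD, n = 6.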

[8] = test system: Rattus norvegicus; assay: Effect on DOPAC metabolism was determined by measuring concentration of DOPAC at a time interval of 0 minutes after ip administration of 100 umol/kg of compound; assay type: functional, organism-based
[9] = test system: Rattus norvegicus; assay: Effect on DA metabolism was determined by measuring concentration of DA at a time interval of 45 min after ip administration of 100 umol/kg of compound; assay type: functional, organism-based; how it was run: as §2
[10] = test system: Rattus norvegicus; assay: Effect on HVA metabolism was determined by measuring concentration of HVA at a time interval of 0 minutes after ip administration of 100 umol/kg of compound; assay type: functional, organism-based
[11] = test system: Rattus norvegicus; assay: Effect on HVA metabolism was determined by measuring concentration of HVA at a time interval of 15 minutes after ip administration of 100 umol/kg of compound; assay type: functional, organism-based; how it was run: as §2
[12] = test system: Rattus norvegicus; assay: Effect on DOPAC metabolism was determined by measuring concentration of DOPAC at a time interval of 15 minutes after ip administration of 100 umol/kg of compound; assay type: functional, organism-based; how it was run: as §2
[13] = test system: Rattus norvegicus; assay: Effect on HVA metabolism was determined by measuring concentration of HVA at a time interval of 45 minutes after ip administration of 100 umol/kg of compound; assay type: functional, organism-based; how it was run: as §2
[14] = test system: Rattus norvegicus; assay: Effect on 6,7-dihydroxy-3-chromanamine metabolism was determined by measuring concentration of 6,7-dihydroxy-3-chromanamine at a time interval of 45 min after ip administration of 100 umol/kg of compound; assay type: functional, organism-based; how it was run: as §3

| SMILES | Concentration [1] [µg/g] | IC50 [2] [nM] | Concentration [3] [µg/g] | Concentration [4] [nM/g] | Concentration [5] [µg/g] | Ki [6] [nM] | logP [7] | Concentration [8] [µg/g] | Concentration [9] [µg/g] | Concentration [10] [µg/g] | Concentration [11] [µg/g] | Concentration [12] [µg/g] | Concentration [13] [µg/g] | Concentration [14] [nM/g] |
| --- | --- | --- | --- | --- | --- | --- | --- | --- | --- | --- | --- | --- | --- | --- |
| NC1COc2cc(O)c(O)cc2C1 (centres undefined) | 9.87 | 259 | 10.5 | 0.34 | 1.02 | 144 | 1.39 | 1.05 | 10.8 | 0.91 | 0.83 | 0.97 | 1.02 | 0.2 |
| NC1CCc2cc(O)c(O)cc2C1 (centres undefined) | – | 24.5 | – | – | – | 12 | 1.88 | – | – | – | – | – | – | – |
| CN1CCc2cccc3c2[C@H]1Cc1ccc(O)c(O)c1-3 [APOMORPHINE] | – | 22.6 | – | – | – | 10.5 | – | – | – | – | – | – | – | – |
